Data as given in ChEMBL document CHEMBL5385915 (J Med Chem, 2024).
≈ marks a conversion by molar mass, not a printed value.

Test system: Mycobacterium tuberculosis
Test: Antitubercular activity against multidrug-resistant Mycobacterium tuberculosis 08/00483E assessed as inhibition of bacterial growth measured for 7 days by REMA analysis
Type: functional
Conditions: 168 h, time 7 day
In short: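 REMA: 2-fold dilutions in CMM MOD2 medium, wells inoculated at 1×10^6 CFU/mL, 7 days at 37 °C with 200 rpm agitation; resazurin (0.02% w/v in PBS pH 7.4, 5% Tween 80) then 6 h at room temperature; OD570 vs vehicle; MIC99 by modified Gompertz function; three biological replicates.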

In the case of `FC(F)(F)c1cc([C@H]2C[C@@H](CN3CCCC3)N2Cc2ccccc2Br)cc(C(F)(F)F)c1` (racemic), the MIC99 is reported as 16.8 µM (≈ 8.76 µg/mL).
